Each compound was assayed on L02 (assay: Cytotoxicity against human LO2 cells assessed as reduction in cell growth at 5 to 10 uM after 24 hrs by MTT assay). Conditions: l02, 24 h.
Type: cell-based
`N#Cc1ccc(-c2cnc3[nH]cc(-c4nnc(-c5ccc(F)cc5)o4)c(=O)c3c2)cc1` was tested, and the Activity was “Non-Toxic”. For `CS(=O)(=O)c1ccc(-c2cnc3[nH]cc(-c4nnc(-c5ccccn5)o4)c(=O)c3c2)cc1`, the Activity was “Non-Toxic”. With `CS(=O)(=O)c1ccc(-c2cnc3[nH]cc(-c4nnc(-c5ccc(F)cc5)o4)c(=O)c3c2)cc1` the Activity was “Non-Toxic”. In the case of `CS(=O)(=O)c1ccc(-c2cnc3[nH]cc(-c4nnc(-c5ccccc5)o4)c(=O)c3c2)cc1`, the Activity is reported as “Non-Toxic”. With `O=c1c(-c2nnc(-c3ccc(Cl)cc3)o2)c[nH]c2ncc(-c3cccnc3)cc12` the Activity was “Non-Toxic”. With `CS(=O)(=O)c1ccc(-c2cnc3[nH]cc(-c4nnc(-c5ccncc5)o4)c(=O)c3c2)cc1` the Activity was “Non-Toxic”.

What follows are compounds tested on A549 (assay: Growth inhibition of human A549 cells at 5 uM after 24 hrs by MTT assay relative to control). Conditions: A549, 24 h, read-out: GI.
Type: functional
How it was run: (§1)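 Monolayers seeded 24 h before treatment, then exposed to compound, with DMEM or RPMI 1640 plus 10% FBS as growth medium. MTT (5 mg mL–1 stock) incubated 2–4 h at 37 °C, formazan dissolved in DMSO, and absorbance read at 570 nm. Growth inhibition reported as % of control.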
Work on `CS(=O)(=O)c1ccc(-c2cnc3[nH]cc(-c4nnc(-c5ccc(F)cc5)o4)c(=O)c3c2)cc1` yielded an inhibition of growth at 5 µM of 3.11%. Compound `CS(=O)(=O)c1ccc(-c2cnc3[nH]cc(-c4nnc(-c5ccccc5)o4)c(=O)c3c2)cc1` has an inhibition of growth at 5 µM of 8.17%. Work on `CS(=O)(=O)c1ccc(-c2cnc3[nH]cc(-c4nnc(-c5ccncc5)o4)c(=O)c3c2)cc1` yielded an inhibition of growth at 5 µM of 6.76%.

What follows are compounds tested on HCT-116 (assay: Growth inhibition of human HCT116 cells at 2.5 uM after 24 hrs by MTT assay relative to control). Conditions: HCT-116, 24 h, read-out: GI.
Type: functional
How it was run: as §1
Work on `N#Cc1ccc(-c2cnc3[nH]cc(-c4nnc(-c5ccc(F)cc5)o4)c(=O)c3c2)cc1` yielded an inhibition of growth at 2.5 µM of 10.2%. Compound `CS(=O)(=O)c1ccc(-c2cnc3[nH]cc(-c4nnc(-c5ccccn5)o4)c(=O)c3c2)cc1` has an inhibition of growth at 2.5 µM of 5.37%. Work on `CS(=O)(=O)c1ccc(-c2cnc3[nH]cc(-c4nnc(-c5ccc(F)cc5)o4)c(=O)c3c2)cc1` yielded an inhibition of growth at 2.5 µM of 10.7%. With `CS(=O)(=O)c1ccc(-c2cnc3[nH]cc(-c4nnc(-c5ccccc5)o4)c(=O)c3c2)cc1` the inhibition of growth at 2.5 µM was 0.53%. For `O=c1c(-c2nnc(-c3ccc(Cl)cc3)o2)c[nH]c2ncc(-c3cccnc3)cc12`, the inhibition of growth at 2.5 µM was 10.4%. Compound `CS(=O)(=O)c1ccc(-c2cnc3[nH]cc(-c4nnc(-c5ccncc5)o4)c(=O)c3c2)cc1` has an inhibition of growth at 2.5 µM of 2.64%.

Each compound was assayed on MCF7 (assay: Growth inhibition of human MCF7 cells at 5 uM after 24 hrs by MTT assay relative to control). Conditions: MCF7, 24 h, read-out: GI.
Type: functional
How it was run: as §1
`CS(=O)(=O)c1ccc(-c2cnc3[nH]cc(-c4nnc(-c5ccc(F)cc5)o4)c(=O)c3c2)cc1` gave an inhibition of growth at 5 µM of 3.78%. With `CS(=O)(=O)c1ccc(-c2cnc3[nH]cc(-c4nnc(-c5ccccc5)o4)c(=O)c3c2)cc1` the inhibition of growth at 5 µM was 1.38%. `CS(=O)(=O)c1ccc(-c2cnc3[nH]cc(-c4nnc(-c5ccncc5)o4)c(=O)c3c2)cc1` was tested, and the inhibition of growth at 5 µM was 2.35%.

The compounds below were run on KB (assay: Growth inhibition of human KB cells at 10 uM after 24 hrs by MTT assay relative to control). Conditions: read-out: GI.
Type: functional
How it was run: as §1
Compound `CS(=O)(=O)c1ccc(-c2cnc3[nH]cc(-c4nnc(-c5ccc(F)cc5)o4)c(=O)c3c2)cc1` has an inhibition of growth at 10 µM of 7.58%. In the case of `CS(=O)(=O)c1ccc(-c2cnc3[nH]cc(-c4nnc(-c5ccccc5)o4)c(=O)c3c2)cc1`, the inhibition of growth at 10 µM is reported as 5.2%. `CS(=O)(=O)c1ccc(-c2cnc3[nH]cc(-c4nnc(-c5ccncc5)o4)c(=O)c3c2)cc1` gave an inhibition of growth at 10 µM of 3.02%.

What follows are compounds tested on HepG2 (assay: Growth inhibition of human HepG2 cells at 10 uM after 24 hrs by MTT assay relative to control). Conditions: HepG2, 24 h, read-out: GI.
Type: functional
How it was run: as §1
For `CS(=O)(=O)c1ccc(-c2cnc3[nH]cc(-c4nnc(-c5ccc(F)cc5)o4)c(=O)c3c2)cc1`, the inhibition of growth at 10 µM was 11.1%. `CS(=O)(=O)c1ccc(-c2cnc3[nH]cc(-c4nnc(-c5ccccc5)o4)c(=O)c3c2)cc1` was tested, and the inhibition of growth at 10 µM was 6.98%. Compound `CS(=O)(=O)c1ccc(-c2cnc3[nH]cc(-c4nnc(-c5ccncc5)o4)c(=O)c3c2)cc1` has an inhibition of growth at 10 µM of 6.65%.

The compounds below were run on HCT-116 (assay: Growth inhibition of human HCT116 cells at 5 uM after 24 hrs by MTT assay relative to control). Conditions: HCT-116, 24 h, read-out: GI.
Type: functional
How it was run: as §1
Work on `N#Cc1ccc(-c2cnc3[nH]cc(-c4nnc(-c5ccc(F)cc5)o4)c(=O)c3c2)cc1` yielded an inhibition of growth at 5 µM of 12.6%. Work on `CS(=O)(=O)c1ccc(-c2cnc3[nH]cc(-c4nnc(-c5ccccn5)o4)c(=O)c3c2)cc1` yielded an inhibition of growth at 5 µM of 11.3%. In the case of `CS(=O)(=O)c1ccc(-c2cnc3[nH]cc(-c4nnc(-c5ccc(F)cc5)o4)c(=O)c3c2)cc1`, the inhibition of growth at 5 µM is reported as 14.9%. Work on `CS(=O)(=O)c1ccc(-c2cnc3[nH]cc(-c4nnc(-c5ccccc5)o4)c(=O)c3c2)cc1` yielded an inhibition of growth at 5 µM of 8.6%. Compound `O=c1c(-c2nnc(-c3ccc(Cl)cc3)o2)c[nH]c2ncc(-c3cccnc3)cc12` has an inhibition of growth at 5 µM of 15.9%. Compound `CS(=O)(=O)c1ccc(-c2cnc3[nH]cc(-c4nnc(-c5ccncc5)o4)c(=O)c3c2)cc1` has an inhibition of growth at 5 µM of 5.61%.

The compounds below were run on HepG2 (assay: Growth inhibition of human HepG2 cells at 5 uM after 24 hrs by MTT assay relative to control). Conditions: HepG2, 24 h, read-out: GI.
Type: functional
How it was run: as §1
Work on `CS(=O)(=O)c1ccc(-c2cnc3[nH]cc(-c4nnc(-c5ccc(F)cc5)o4)c(=O)c3c2)cc1` yielded an inhibition of growth at 5 µM of 9.45%. `CS(=O)(=O)c1ccc(-c2cnc3[nH]cc(-c4nnc(-c5ccccc5)o4)c(=O)c3c2)cc1` was tested, and the inhibition of growth at 5 µM was 5.46%. Compound `CS(=O)(=O)c1ccc(-c2cnc3[nH]cc(-c4nnc(-c5ccncc5)o4)c(=O)c3c2)cc1` has an inhibition of growth at 5 µM of 3.49%.

These compounds were tested on KB (assay: Growth inhibition of human KB cells at 5 uM after 24 hrs by MTT assay relative to control). Conditions: read-out: GI.
Type: functional
How it was run: as §1
Work on `CS(=O)(=O)c1ccc(-c2cnc3[nH]cc(-c4nnc(-c5ccc(F)cc5)o4)c(=O)c3c2)cc1` yielded an inhibition of growth at 5 µM of 2.55%. Compound `CS(=O)(=O)c1ccc(-c2cnc3[nH]cc(-c4nnc(-c5ccccc5)o4)c(=O)c3c2)cc1` has an inhibition of growth at 5 µM of 4.38%. Work on `CS(=O)(=O)c1ccc(-c2cnc3[nH]cc(-c4nnc(-c5ccncc5)o4)c(=O)c3c2)cc1` yielded an inhibition of growth at 5 µM of 2.16%.

Each compound was assayed on A549 (assay: Growth inhibition of human A549 cells at 10 uM after 24 hrs by MTT assay relative to control). Conditions: A549, 24 h, read-out: GI.
Type: functional
How it was run: as §1
For `CS(=O)(=O)c1ccc(-c2cnc3[nH]cc(-c4nnc(-c5ccc(F)cc5)o4)c(=O)c3c2)cc1`, the inhibition of growth at 10 µM was 3.59%. With `CS(=O)(=O)c1ccc(-c2cnc3[nH]cc(-c4nnc(-c5ccccc5)o4)c(=O)c3c2)cc1` the inhibition of growth at 10 µM was 9.51%. For `CS(=O)(=O)c1ccc(-c2cnc3[nH]cc(-c4nnc(-c5ccncc5)o4)c(=O)c3c2)cc1`, the inhibition of growth at 10 µM was 12.1%.

The compounds below were run on MCF7 (assay: Growth inhibition of human MCF7 cells at 10 uM after 24 hrs by MTT assay relative to control). Conditions: MCF7, 24 h, read-out: GI.
Type: functional
How it was run: as §1
With `CS(=O)(=O)c1ccc(-c2cnc3[nH]cc(-c4nnc(-c5ccc(F)cc5)o4)c(=O)c3c2)cc1` the inhibition of growth at 10 µM was 8.1%. `CS(=O)(=O)c1ccc(-c2cnc3[nH]cc(-c4nnc(-c5ccccc5)o4)c(=O)c3c2)cc1` showed an inhibition of growth at 10 µM of 2.83%. With `CS(=O)(=O)c1ccc(-c2cnc3[nH]cc(-c4nnc(-c5ccncc5)o4)c(=O)c3c2)cc1` the inhibition of growth at 10 µM was 4.27%.

Each compound was assayed on HCT-116 (assay: Growth inhibition of human HCT116 cells at 10 uM after 24 hrs by MTT assay relative to control). Conditions: HCT-116, 24 h, read-out: GI.
Type: functional
How it was run: as §1
Compound `N#Cc1ccc(-c2cnc3[nH]cc(-c4nnc(-c5ccc(F)cc5)o4)c(=O)c3c2)cc1` has an inhibition of growth at 10 µM of 18.9%. `CS(=O)(=O)c1ccc(-c2cnc3[nH]cc(-c4nnc(-c5ccccn5)o4)c(=O)c3c2)cc1` showed an inhibition of growth at 10 µM of 16.2%. Work on `CS(=O)(=O)c1ccc(-c2cnc3[nH]cc(-c4nnc(-c5ccc(F)cc5)o4)c(=O)c3c2)cc1` yielded an inhibition of growth at 10 µM of 18.6%. `CS(=O)(=O)c1ccc(-c2cnc3[nH]cc(-c4nnc(-c5ccccc5)o4)c(=O)c3c2)cc1` gave an inhibition of growth at 10 µM of 15.7%. Work on `O=c1c(-c2nnc(-c3ccc(Cl)cc3)o2)c[nH]c2ncc(-c3cccnc3)cc12` yielded an inhibition of growth at 10 µM of 11.8%. With `CS(=O)(=O)c1ccc(-c2cnc3[nH]cc(-c4nnc(-c5ccncc5)o4)c(=O)c3c2)cc1` the inhibition of growth at 10 µM was 7.83%.

The compounds below were run on HeLa (assay: Growth inhibition of human HeLa cells at 10 uM after 24 hrs by MTT assay relative to control). Conditions: read-out: GI.
Type: functional
How it was run: as §1
Compound `CS(=O)(=O)c1ccc(-c2cnc3[nH]cc(-c4nnc(-c5ccc(F)cc5)o4)c(=O)c3c2)cc1` has an inhibition of growth at 10 µM of 15.7%. `CS(=O)(=O)c1ccc(-c2cnc3[nH]cc(-c4nnc(-c5ccccc5)o4)c(=O)c3c2)cc1` showed an inhibition of growth at 10 µM of 17.5%. `CS(=O)(=O)c1ccc(-c2cnc3[nH]cc(-c4nnc(-c5ccncc5)o4)c(=O)c3c2)cc1` showed an inhibition of growth at 10 µM of 18.4%.

These compounds were tested on HCT-116 (assay: Potentiation of cisplatin-induced antiproliferative activity against human HCT116 cells assessed as cell growth inhibition at 2.5 uM preincubated for 24 hrs followed by 2.5 uM cisplatin addition and measured after 48 hrs by MTT assay (reference value: 26.98 +/-2.84%)). Conditions: read-out: GI.
Type: functional
Work on `N#Cc1ccc(-c2cnc3[nH]cc(-c4nnc(-c5ccc(F)cc5)o4)c(=O)c3c2)cc1` yielded an inhibition of growth at 2.5 µM of 25.6%. `CS(=O)(=O)c1ccc(-c2cnc3[nH]cc(-c4nnc(-c5ccccn5)o4)c(=O)c3c2)cc1` showed an inhibition of growth at 2.5 µM of 34.3%. Work on `CS(=O)(=O)c1ccc(-c2cnc3[nH]cc(-c4nnc(-c5ccc(F)cc5)o4)c(=O)c3c2)cc1` yielded an inhibition of growth at 2.5 µM of 39.5%. Compound `CS(=O)(=O)c1ccc(-c2cnc3[nH]cc(-c4nnc(-c5ccccc5)o4)c(=O)c3c2)cc1` has an inhibition of growth at 2.5 µM of 27.2%. Compound `O=c1c(-c2nnc(-c3ccc(Cl)cc3)o2)c[nH]c2ncc(-c3cccnc3)cc12` has an inhibition of growth at 2.5 µM of 20.1%. In the case of `CS(=O)(=O)c1ccc(-c2cnc3[nH]cc(-c4nnc(-c5ccncc5)o4)c(=O)c3c2)cc1`, the inhibition of growth at 2.5 µM is reported as 29.2%.

Each compound was assayed on HeLa (assay: Growth inhibition of human HeLa cells at 5 uM after 24 hrs by MTT assay relative to control). Conditions: read-out: GI.
Type: functional
How it was run: as §1
Compound `CS(=O)(=O)c1ccc(-c2cnc3[nH]cc(-c4nnc(-c5ccc(F)cc5)o4)c(=O)c3c2)cc1` has an inhibition of growth at 5 µM of 8.47%. Work on `CS(=O)(=O)c1ccc(-c2cnc3[nH]cc(-c4nnc(-c5ccccc5)o4)c(=O)c3c2)cc1` yielded an inhibition of growth at 5 µM of 8.58%. With `CS(=O)(=O)c1ccc(-c2cnc3[nH]cc(-c4nnc(-c5ccncc5)o4)c(=O)c3c2)cc1` the inhibition of growth at 5 µM was 7.08%.

From ChEMBL document CHEMBL4368880, “Synthesis and biological evaluation of 3-(1,3,4-oxadiazol-2-yl)-1,8-naphthyridin-4(1H)-ones as cisplatin sensitizers” (Medchemcomm, 2018)
